# Laboratory results taken from article PMC5615838 (Toxicology Reports, 2016).
# Experiments:
# [1] = in vivo metabolism after single oral dose, plasma; design: species or system rat; conditions: S7958 30 mg/kg bw oral
# [2] = target: human bitter receptor hTAS2R8; conditions: antagonist; cited from earlier work
# [3] = target: T1, CYP1A2 (Homo sapiens, UniProt P05177); test: CYP inhibition, LC–MS/MS assay in human liver microsomes; type: in vitro ADME; conditions: pooled human liver microsomes, probe ethoxyresorufin
# T1 sequence (P05177 1-516): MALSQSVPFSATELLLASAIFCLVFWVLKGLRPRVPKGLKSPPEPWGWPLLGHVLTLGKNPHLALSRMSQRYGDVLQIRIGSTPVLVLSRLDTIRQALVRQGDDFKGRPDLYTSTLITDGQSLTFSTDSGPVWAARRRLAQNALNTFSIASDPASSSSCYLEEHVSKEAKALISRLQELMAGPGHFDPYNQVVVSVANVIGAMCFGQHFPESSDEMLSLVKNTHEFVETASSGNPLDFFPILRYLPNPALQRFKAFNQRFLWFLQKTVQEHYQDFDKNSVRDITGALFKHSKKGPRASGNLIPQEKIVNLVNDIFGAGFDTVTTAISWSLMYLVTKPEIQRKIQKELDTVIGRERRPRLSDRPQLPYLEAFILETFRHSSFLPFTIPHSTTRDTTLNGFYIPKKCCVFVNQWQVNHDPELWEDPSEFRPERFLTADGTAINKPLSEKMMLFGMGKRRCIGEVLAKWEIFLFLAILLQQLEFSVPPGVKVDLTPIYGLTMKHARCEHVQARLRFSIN
# Summary of the method: (§1)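 Follow-up CYP panel in pooled human liver microsomes with CYP-specific probe substrates; CYP-specific metabolites quantified by LC-MS/MS. Test compound at 10 μM. Percent inhibition reported.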
# [4] = target: T2, CYP2C9 (Homo sapiens, UniProt P11712); type: in vitro ADME
# Summary of the method: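 Pooled human liver microsomes preincubated with test compound for 30 min, with and without an NADPH-generating system, then incubated with diclofenac as the CYP2C9 marker substrate. IC50 derived.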
# [5] = proof of exposure in 28-day study, plasma concentrations; type: in vivo, rat; conditions: for concentration at 29 day: Crl:CD(SD) (Sprague-Dawley), rat, plasma (peripheral blood), oral; for Hepatic Portal Vein Blood Mean Conc. / Hepatic Portal Vein Blood Mean Conc. Ratio: necropsy
# Summary of the method: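 In the 28-day dietary study (10, 30, 100 mg/kg bw/day), plasma test compound measured in peripheral blood taken at 06:00 h GMT on Day 29. Hepatic portal vein blood was sampled from the same animals at necropsy.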
# [6] = tested on: GPCRs, ion channels, nuclear receptors, transporters; test: lead profiling receptor screen; type: binding; conditions: 10 μM
# [7] = target: hERG (Homo sapiens, UniProt Q12809); test: hERG electrophysiology; type: cell-based
# [8] = 28-day subacute toxicity study, diet; type: in vivo, rat; conditions: 28 days
# Summary of the method: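 Diet admix given for 28 consecutive days to Crl:CD(SD) rats, 10/sex/group, at 10, 30 or 100 mg/kg bw/day. H&E-stained paraffin sections of tissues examined microscopically for all control and high-dose (100 mg/kg bw/day) animals.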
# [9] = JECFA SPET dietary exposure estimate; design: species or system human; conditions: 28- and 90-day toxicology studies
# [10] = target: T2, CYP2C9; test: CYP inhibition, LC–MS/MS assay in human liver microsomes; type: in vitro ADME; conditions: pooled human liver microsomes, probe tolbutamide
# Summary of the method: as §1
# [11] = target: CYP2C19 (Homo sapiens, UniProt P33261); test: as above; type: in vitro ADME; conditions: pooled human liver microsomes, probe S-mephenytoin
# Summary of the method: as §1
# [12] = tested on: S. typhimurium strains TA98, TA100, TA1535, TA1537 and E. coli strain WP2 uvrA; test: bacterial reverse mutation test; type: cell-based, Salmonella typhimurium, Escherichia coli; conditions: 50–5000 μg/plate, plate incorporation and pre-incubation, ±S9
# [13] = target: CYP2D6 (Homo sapiens, UniProt P10635); test: CYP inhibition, LC–MS/MS assay in human liver microsomes; type: in vitro ADME; conditions: pooled human liver microsomes, probe bufuralol
# Summary of the method: as §1
# [14] = target: CYP3A4 (Homo sapiens, UniProt P08684); test: as above; type: in vitro ADME; conditions: pooled human liver microsomes, probe midazolam
# Summary of the method: as §1
# T2 sequence (P11712 whole entry): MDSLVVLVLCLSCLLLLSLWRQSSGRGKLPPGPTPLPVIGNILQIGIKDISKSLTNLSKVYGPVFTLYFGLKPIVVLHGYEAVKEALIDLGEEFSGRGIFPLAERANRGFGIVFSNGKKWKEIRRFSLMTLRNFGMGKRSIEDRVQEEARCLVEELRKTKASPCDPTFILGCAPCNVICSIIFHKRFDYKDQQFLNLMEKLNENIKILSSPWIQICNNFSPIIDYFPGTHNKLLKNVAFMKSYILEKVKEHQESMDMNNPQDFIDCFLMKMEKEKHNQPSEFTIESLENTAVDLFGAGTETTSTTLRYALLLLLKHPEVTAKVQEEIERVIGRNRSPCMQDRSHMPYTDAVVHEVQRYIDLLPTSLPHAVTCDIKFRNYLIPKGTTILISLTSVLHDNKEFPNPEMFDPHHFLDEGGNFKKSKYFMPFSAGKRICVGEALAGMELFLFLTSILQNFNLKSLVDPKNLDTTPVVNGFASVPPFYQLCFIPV
# Chain of CYP2D6 (P10635 whole entry): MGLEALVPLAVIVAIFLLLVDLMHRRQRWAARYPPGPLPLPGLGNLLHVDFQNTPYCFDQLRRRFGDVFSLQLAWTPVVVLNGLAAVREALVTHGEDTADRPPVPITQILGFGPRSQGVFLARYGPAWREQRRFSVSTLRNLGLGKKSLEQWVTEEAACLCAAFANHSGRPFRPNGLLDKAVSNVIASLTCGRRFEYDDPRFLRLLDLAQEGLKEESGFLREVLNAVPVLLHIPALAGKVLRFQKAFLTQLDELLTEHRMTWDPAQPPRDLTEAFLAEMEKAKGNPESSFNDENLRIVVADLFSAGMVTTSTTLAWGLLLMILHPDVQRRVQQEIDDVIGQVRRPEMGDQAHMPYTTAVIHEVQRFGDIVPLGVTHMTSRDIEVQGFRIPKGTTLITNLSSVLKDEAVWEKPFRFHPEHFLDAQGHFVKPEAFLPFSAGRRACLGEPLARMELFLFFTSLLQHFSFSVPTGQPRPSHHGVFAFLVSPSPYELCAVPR
# Chain of CYP3A4 (P08684 whole entry): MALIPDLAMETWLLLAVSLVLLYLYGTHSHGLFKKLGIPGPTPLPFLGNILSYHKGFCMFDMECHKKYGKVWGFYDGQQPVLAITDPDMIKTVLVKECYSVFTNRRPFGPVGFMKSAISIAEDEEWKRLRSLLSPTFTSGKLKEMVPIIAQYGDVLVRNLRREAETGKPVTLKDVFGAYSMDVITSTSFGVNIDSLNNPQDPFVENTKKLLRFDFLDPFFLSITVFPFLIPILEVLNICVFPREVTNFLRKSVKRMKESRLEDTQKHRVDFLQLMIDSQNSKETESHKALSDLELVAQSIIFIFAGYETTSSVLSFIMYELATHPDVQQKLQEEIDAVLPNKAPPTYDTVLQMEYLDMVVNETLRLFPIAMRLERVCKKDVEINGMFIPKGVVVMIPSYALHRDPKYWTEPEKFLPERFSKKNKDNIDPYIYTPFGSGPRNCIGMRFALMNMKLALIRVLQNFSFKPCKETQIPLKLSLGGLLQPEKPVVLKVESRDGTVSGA
# Chain of hERG (Q12809 whole entry): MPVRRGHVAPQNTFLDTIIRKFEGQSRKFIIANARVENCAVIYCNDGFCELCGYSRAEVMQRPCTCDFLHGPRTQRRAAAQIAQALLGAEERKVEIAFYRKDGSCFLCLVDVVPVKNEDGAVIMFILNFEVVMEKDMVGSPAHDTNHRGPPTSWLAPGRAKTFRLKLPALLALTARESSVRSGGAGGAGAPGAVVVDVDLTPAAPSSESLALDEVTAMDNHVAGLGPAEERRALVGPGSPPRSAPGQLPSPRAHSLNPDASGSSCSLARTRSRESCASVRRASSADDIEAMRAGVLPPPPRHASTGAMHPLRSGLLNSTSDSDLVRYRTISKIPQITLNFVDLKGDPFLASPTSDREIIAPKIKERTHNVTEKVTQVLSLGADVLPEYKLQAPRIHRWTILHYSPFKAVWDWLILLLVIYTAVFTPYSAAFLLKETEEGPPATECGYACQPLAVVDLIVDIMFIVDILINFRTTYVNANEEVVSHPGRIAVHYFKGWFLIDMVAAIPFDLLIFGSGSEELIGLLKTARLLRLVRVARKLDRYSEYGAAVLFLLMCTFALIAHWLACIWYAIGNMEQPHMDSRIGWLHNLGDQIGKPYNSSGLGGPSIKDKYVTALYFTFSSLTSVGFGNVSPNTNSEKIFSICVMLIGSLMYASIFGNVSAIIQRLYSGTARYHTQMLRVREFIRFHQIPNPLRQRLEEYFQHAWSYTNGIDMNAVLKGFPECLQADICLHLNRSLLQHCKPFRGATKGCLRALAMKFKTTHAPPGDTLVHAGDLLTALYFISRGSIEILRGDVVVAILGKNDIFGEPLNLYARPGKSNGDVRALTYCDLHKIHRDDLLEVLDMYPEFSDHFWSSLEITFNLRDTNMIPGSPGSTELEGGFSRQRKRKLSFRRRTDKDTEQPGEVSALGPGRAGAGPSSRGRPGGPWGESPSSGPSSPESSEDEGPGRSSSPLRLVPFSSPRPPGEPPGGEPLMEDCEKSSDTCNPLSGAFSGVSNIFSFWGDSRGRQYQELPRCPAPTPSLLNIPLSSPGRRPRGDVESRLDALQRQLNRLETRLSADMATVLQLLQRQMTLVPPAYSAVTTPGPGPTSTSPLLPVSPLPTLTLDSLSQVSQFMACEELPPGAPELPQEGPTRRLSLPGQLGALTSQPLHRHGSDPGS
# Chain of CYP2C19 (P33261 whole entry): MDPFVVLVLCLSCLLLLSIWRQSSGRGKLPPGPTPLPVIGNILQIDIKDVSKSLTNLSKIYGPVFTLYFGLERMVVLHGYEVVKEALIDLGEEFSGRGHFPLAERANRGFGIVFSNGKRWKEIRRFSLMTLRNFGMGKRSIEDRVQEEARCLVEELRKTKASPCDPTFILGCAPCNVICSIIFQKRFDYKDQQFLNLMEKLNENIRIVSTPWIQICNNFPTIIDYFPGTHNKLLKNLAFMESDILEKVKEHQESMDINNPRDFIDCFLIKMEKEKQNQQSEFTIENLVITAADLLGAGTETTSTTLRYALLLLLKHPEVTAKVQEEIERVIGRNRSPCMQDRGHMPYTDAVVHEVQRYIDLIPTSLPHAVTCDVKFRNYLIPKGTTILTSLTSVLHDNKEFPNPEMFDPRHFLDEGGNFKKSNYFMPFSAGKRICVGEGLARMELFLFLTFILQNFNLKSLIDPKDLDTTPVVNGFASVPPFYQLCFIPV
smiles,measurement,setting,value
"Cc1noc(C)c1Cn1cc(N2C(=O)N(Cc3cccc(O)c3)C(C)(C)C2=O)cn1 [S7958, 3-(1-((3,5-dimethylisoxazol-4-yl)methyl)-1H-pyrazol-4-yl)-1-(3-hydroxybenzyl)-5,5-dimethylimidazolidine-2,4-dione]",maximum concentration in plasma,[1],5.2 ± 7.1 ng/mL
same,IC50,[2],0.073 µM
same,inhibition at 10 µM,[3],16%
same,IC50,[4],8.8 µM
same,time- or metabolism-dependent inhibition,[4]; 30 min preincubation ±NADPH,no evidence of either time- or metabolism-dependent inhibition
same,Peripheral Blood Mean Conc. Ratio,"[5]; Day 29, 10 mg/kg bw/day, F",1
same,Peripheral Blood Mean Conc. Ratio,"[5]; Day 29, 10 mg/kg bw/day, M",1
same,Peripheral Blood Mean Conc. Ratio,"[5]; Day 29, 30 mg/kg bw/day, F",3.6
same,Peripheral Blood Mean Conc. Ratio,"[5]; Day 29, 30 mg/kg bw/day, M",4.1
same,Peripheral Blood Mean Conc. Ratio,"[5]; Day 29, 100 mg/kg bw/day, F",7.4
same,Peripheral Blood Mean Conc. Ratio,"[5]; Day 29, 100 mg/kg bw/day, M",41.5
same,concentration at 29 day,"[5]; female, 10 mg/kg bw/day",18.4 ng/mL
same,concentration at 29 day,"[5]; female, 30 mg/kg bw/day",66.7 ng/mL
same,concentration at 29 day,"[5]; female, 100 mg/kg bw/day",136 ng/mL
same,concentration at 29 day,"[5]; male, 10 mg/kg bw/day",0.441 ng/mL
same,concentration at 29 day,"[5]; male, 30 mg/kg bw/day",1.79 ng/mL
same,concentration at 29 day,"[5]; male, 100 mg/kg bw/day",18.3 ng/mL
same,Hepatic Portal Vein Blood Mean Conc.,"[5]; 10 mg/kg bw/day, F",19.4 ng/mL
same,Hepatic Portal Vein Blood Mean Conc. Ratio,"[5]; 10 mg/kg bw/day, F",1
same,Hepatic Portal Vein Blood Mean Conc.,"[5]; 10 mg/kg bw/day, M",24.4 ng/mL
same,Hepatic Portal Vein Blood Mean Conc. Ratio,"[5]; 10 mg/kg bw/day, M",1
same,Hepatic Portal Vein Blood Mean Conc.,"[5]; 30 mg/kg bw/day, F",85.0 ng/mL
same,Hepatic Portal Vein Blood Mean Conc. Ratio,"[5]; 30 mg/kg bw/day, F",4.4
same,Hepatic Portal Vein Blood Mean Conc.,"[5]; 30 mg/kg bw/day, M",68.2 ng/mL
same,Hepatic Portal Vein Blood Mean Conc. Ratio,"[5]; 30 mg/kg bw/day, M",2.8
same,Hepatic Portal Vein Blood Mean Conc.,"[5]; 100 mg/kg bw/day, F",334 ng/mL
same,Hepatic Portal Vein Blood Mean Conc. Ratio,"[5]; 100 mg/kg bw/day, F",17.2
same,Hepatic Portal Vein Blood Mean Conc.,"[5]; 100 mg/kg bw/day, M",345 ng/mL
same,Hepatic Portal Vein Blood Mean Conc. Ratio,"[5]; 100 mg/kg bw/day, M",14.1
same,significant responses (≥50% inhibition or stimulation),[6],No significant responses
same,inhibition at 10 µM,[7],< 10%
same,NOAEL,"[8]; 10, 30, 100 mg/kg bw/day food ad-mix, both sexes",100 mg/kg bw/day
same,Findings,[8]; up to 100 mg/kg bw/day,No test-article related findings
same,NOAEL of 100 mg/kg bw/day as multiple of estimated dietary exposure,[9],1500 times
same,inhibition at 10 µM,[10],62%
same,inhibition at 10 µM,[11],17%
same,"Reverse mutation (in vitro), Result",[12],Negative
same,inhibition at 10 µM,[13],17%
same,inhibition at 10 µM,[14],12%
